Results published in ChEMBL document CHEMBL1124344, “5-Piperazinylalkyl-2(3H)-oxazolones with neuroleptic activity” (J Med Chem, 1989).

Key:
Mus musculus [1] = experiment: Inhibition against apomorphine-induced turning, after 5 hour of peroral administration in mouse; assay type: functional; conditions: po
In short: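 Mice were lesioned unilaterally with intranigrostriatal 6-hydroxydopamine (20 µg). At 7 days, strong contraversive turners 15 min after apomorphine 2 mg/kg ip were selected. A week later they were dosed orally and rechallenged. Fewer than six full rotations in 2 min counted as protection. ED50 is the dose protecting 50%.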

Mus musculus [2] = experiment: Effect on skeletal muscle tone, after 1 hour of peroral administration in mouse at a dose of 200 mg/kg; assay type: functional; conditions: Muscle tissue, route oral
In short: (§1)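 Male mice were placed for 1 h on a 60° inclined wire screen just after dosing and 4 h later. In a second test, trained mice hung by the forepaws from a horizontal 1.8 mm wire 15 cm up; normal mice touch it with a hind paw within 2 s and stay ≥1 min. ED50 is the dose making 50% fall. Dosing was oral in gum arabic suspension at 10 mL/kg after an overnight fast.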

Mus musculus [3] = experiment: Potentiation against pentobarbital-induced sleeping, after 1 hour of peroral administration in mouse at a dose of 100 mg/kg; assay type: functional; conditions: route oral
In short: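 Female mice fasted overnight, dosed orally 1 or 5 h beforehand as arabic gum suspension, 10 mL/kg, with vehicle controls. Subhypnotic pentobarbital 10 mg/kg iv; 3 min later placed on back, effect scored as complete loss of righting reflex for at least 15 s. ED50 = dose producing this in 50% of mice, probit analysis.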

Mus musculus [4] = experiment: Anticonvulsant activity against pentylenetetrazole-induced convulsions, after 5 hour of peroral administration in mouse at a dose of 100 mg/kg; assay type: functional; conditions: route oral
In short: (§2)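 Compounds were dosed as bases suspended in arabic gum at 10 mL/kg orally, after an overnight fast, with vehicle controls. Protection meant no bilateral forepaw clonic seizures or head twitches (tryptamine), or no tonic hind-limb extension (the other two). ED50 is the dose protecting 50%, by probit analysis.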

Mus musculus [5] = experiment: Anticonvulsant activity against tryptamine-induced convulsions, after 1 hour of peroral administration in mouse at a dose of 40 mg/kg; assay type: functional; conditions: route oral; in short: as §2
Mus musculus [6] = experiment: Anticonvulsant activity against tryptamine-induced convulsions, after 5 hour of peroral administration in mouse at a dose of 40 mg/kg; assay type: functional; conditions: route oral; in short: as §2
Rattus norvegicus [7] = experiment: Inhibitory activity against norepinephrine-induced lethality, after 5 hour of peroral administration in rat at a dose of 40 mg/kg; assay type: functional; conditions: route oral
In short: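 Rats (80–90 g) dosed orally (arabic gum, 10 mL/kg) 1 or 5 h before norepinephrine 0.5 mg/kg iv, which kills unprotected rats within 30 min. ED50 is the dose protecting 50% of rats from lethality, by probit analysis.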

Rattus norvegicus [8] = experiment: Antagonistic activity against apomorphine-induced stereotypy, after 1 hour of peroral administration in rats at a dose of 100 mg/kg; assay type: functional; conditions: route oral
In short: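 Male rats fasted overnight and given oral doses in arabic gum suspension (10 mL/kg) 1 h, or 1 and 5 h, before challenge. Apomorphine 3 mg/kg iv, with stereotypy observed 20 min later. ED50 is the dose inhibiting stereotypy in 50% of rats, per Janssen's method. Parenthetical entries give the maximal dose and percent activity.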

Mus musculus [9] = experiment: Activity of inclined screen in mouse, after 1 hour of peroral administration in mouse at a dose of 100 mg/kg; assay type: functional; conditions: route oral
In short: (§3)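 Male mice dosed orally (arabic gum suspension, 10 mL/kg, fasted overnight) 1 or 5 h before testing. Placed for 1 h on a wire screen bent at 60° to the horizontal. Ataxic or miorelaxed mice slide off. ED50 is the dose at which 50% of mice fall, by probit analysis. Ten animals per dose, with vehicle controls.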

Mus musculus [10] = experiment: Inhibition of spontaneous motor activity after 1 hour of peroral administration in mouse; assay type: functional; conditions: po
In short: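 Mice in groups of five were dosed orally with gum arabic suspensions at 10 mL/kg after an overnight fast, with a vehicle control group. Locomotion was counted for 10 min in a photocell activity cage, in at least two groups per dose. ED50, by probit analysis, is the dose giving 50% inhibition against controls.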

Mus musculus [11] = experiment: Effect on skeletal muscle tone, after 1 hour of peroral administration in mouse at a dose of 100 mg/kg; assay type: functional; conditions: Muscle tissue, route oral; in short: as §1
Mus musculus [12] = experiment: Activity of inclined screen in mouse, after 5 hour of peroral administration in mouse at a dose of 60 mg/kg; assay type: functional; conditions: route oral; in short: as §3
Mus musculus [13] = experiment: Anticonvulsant activity against electroshock-induced convulsions, after 5 hour of peroral administration in mouse at a dose of 40 mg/kg; assay type: functional; conditions: route oral; in short: as §2
Mus musculus [14] = experiment: Anticonvulsant activity against electroshock-induced convulsions, after 1 hour of peroral administration in mouse at a dose of 40 mg/kg; assay type: functional; conditions: route oral; in short: as §2
Mus musculus [15] = experiment: Anticonvulsant activity against pentylenetetrazole-induced convulsions, after 5 hour of peroral administration in mouse at a dose of 40 mg/kg; assay type: functional; conditions: route oral
In short: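 Male mice dosed orally (arabic gum, 10 mL/kg) 1 or 5 h before challenge with tryptamine 100 mg/kg iv, pentylenetetrazol 110 mg/kg ip, or maximal electroshock. Protection means no bilateral forepaw clonic seizures and head twitches (tryptamine) or no tonic hind-limb extension (others). ED50 protects 50% of mice.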

Rattus norvegicus [16] = species: Rattus norvegicus; experiment: Body weight gain, after 2 hour of period of conditioned feeding in rats,; assay type: functional
In short: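 Female rats (250–280 g) were kept singly on a 22-h food deprivation schedule, with pellets 10–12 a.m. and water always available. After 30–40 days of training they were dosed 1 h before the 2-h feeding and weighed before and after it. Weight gain was expressed as a percentage of the two preceding control days. ED50 is the dose giving 50% reduction.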

Mus musculus [17] = experiment: Effect on skeletal muscle tone, after 1 hour of peroral administration in mouse at dose of 200 mg/kg; assay type: functional; conditions: Muscle tissue, route oral; in short: as §1
Mus musculus [18] = experiment: Anticonvulsant activity against electroshock-induced convulsions, after 1 hour of peroral administration in mouse at dose of 100 mg/kg; assay type: functional; conditions: route oral; in short: as §2
Mus musculus [19] = experiment: Anticonvulsant activity against tryptamine-induced convulsions, after 5 hour of peroral administration in mouse at dose of 40 mg/kg; assay type: functional; conditions: route oral; in short: as §2
Mus musculus [20] = experiment: Inhibitory activity against tremorine-induced salivation, after 1 hour of peroral administration in mouse at dose of 60 mg/kg; assay type: functional; conditions: route oral
In short: (§4)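 Male mice fasted overnight, dosed orally with arabic gum suspension (10 mL/kg) 1 or 5 h before test, vehicle controls included. Tremorine 20 mg/kg ip given 1 h after compounds; central (tremor) and peripheral (salivation) parasympathetic signs recorded. ED50 = dose protecting 50% of animals, by probit analysis.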

Mus musculus [21] = experiment: Inhibitory activity against tremorine-induced tremors, after 1 hour of peroral administration in mouse at dose of 60 mg/kg; assay type: functional; conditions: route oral; in short: as §4
Mus musculus [22] = experiment: Inhibitory activity against tremorine-induced salivation, after 5 hour of peroral administration in mouse at dose of 60 mg/kg; assay type: functional; conditions: route oral; in short: as §4
Mus musculus [23] = experiment: Inhibitory activity against tremorine-induced tremors, after 1 hour of peroral administration in mouse at dose 7.5 mg/kg; assay type: functional; conditions: route oral; in short: as §4
Rattus norvegicus [24] = species: Rattus norvegicus; experiment: Binding affinity against rat striatal membranes using [3H]spiroperidol as the radioligand after 15 min of incubation at 37 °C
Mus musculus [25] = experiment: Inhibitory activity against tremorine-induced tremors, after 5 hour of peroral administration in mouse; assay type: functional; conditions: po
Mus musculus [26] = experiment: Anticonvulsant activity against pentylenetetrazole-induced convulsions, after 1 hour of peroral administration in mouse at a dose of 20 mg/kg; assay type: functional; conditions: route oral; in short: as §2
Mus musculus [27] = experiment: Contractile activity in skeletal muscles, after 1 hour of peroral administration in mouse at dose 30 mg/kg; assay type: functional; conditions: Muscle tissue, route oral; in short: as §1
Mus musculus [28] = experiment: Inhibitory activity against tremorine-induced tremors, after 1 hour of peroral administration in mouse at dose 20 mg/kg; assay type: functional; conditions: route oral; in short: as §4

## O=c1[nH]c(-c2ccc(F)cc2)c(CCN2CCN(c3cc(Cl)cc(Cl)c3)CC2)o1 [LODIPERONE]
Mus musculus [1]
  ED50: 1 mg/kg
Mus musculus [2]
  inhibition in vivo at 200 mg/kg: 10%
Mus musculus [3]
  inhibition in vivo at 100 mg/kg: 30%
Mus musculus [4]
  inhibition in vivo at 100 mg/kg: 0%
Mus musculus [5]
  inhibition in vivo at 40 mg/kg: 0%
Mus musculus [6]
  inhibition in vivo at 40 mg/kg: 0%
Rattus norvegicus [7]
  inhibition in vivo at 40 mg/kg: 10%
Rattus norvegicus [8]
  inhibition in vivo at 100 mg/kg: 0%
Mus musculus [9]
  inhibition in vivo at 100 mg/kg: 0%

## COc1ccccc1N1CCN(CCCC(=O)c2ccc(F)cc2)CC1 [FLUANISONE]
Mus musculus [10]
  ED50: 7.7 mg/kg
Mus musculus [11]
  inhibition in vivo at 100 mg/kg: 30%
Mus musculus [12]
  inhibition in vivo at 60 mg/kg: 0%
Mus musculus [13]
  inhibition in vivo at 40 mg/kg: 0%
Mus musculus [14]
  inhibition in vivo at 40 mg/kg: 0%
Mus musculus [15]
  inhibition in vivo at 40 mg/kg: 0%
Rattus norvegicus [16]
  ED50: 6 mg/kg

## COc1ccccc1N1CCN(CCc2oc(=O)[nH]c2-c2ccc(F)cc2)CC1 [ZOLOPERONE]
Mus musculus [1]
  ED50: 20 mg/kg
Mus musculus [17]
  inhibition in vivo at 200 mg/kg: 0%
Mus musculus [18]
  inhibition in vivo at 100 mg/kg: 0%
Mus musculus [19]
  inhibition in vivo at 40 mg/kg: 0%
Mus musculus [20]
  inhibition in vivo at 60 mg/kg: 0%
Mus musculus [21]
  inhibition in vivo at 60 mg/kg: 10%
Mus musculus [22]
  inhibition in vivo at 60 mg/kg: 0%

## CN(C)CCCN1c2ccccc2Sc2ccc(Cl)cc21 [CHLORPROMAZINE]
Mus musculus [23]
  inhibition in vivo at 7.5 mg/kg: 0%
Rattus norvegicus [24]
  IC50: 180 nM

## O=C(CCCN1CCC(O)(c2ccc(Cl)cc2)CC1)c1ccc(F)cc1 [HALOPERIDOL]
Mus musculus [25]
  ED50: 20 mg/kg
Mus musculus [26]
  inhibition in vivo at 20 mg/kg: 0%
Mus musculus [27]
  inhibition in vivo at 30 mg/kg: 0%
Mus musculus [28]
  inhibition in vivo at 20 mg/kg: 0%
Rattus norvegicus [24]
  IC50: 10 nM
